Measurements from ChEMBL document CHEMBL1125079, “A unified approach to systematic isosteric substitution for acidic groups and application to NMDA antagonists related to 2-amino-7-phosphonoheptanoate” (J Med Chem, 1990).

Assays:
[1] = target: Glutamate receptor ionotropic, kainate (Rattus norvegicus) (UniProt P22756+Q01812+P42260+P42264+Q63273); test: Inhibition at Ionotropic glutamate receptor kainate was determined at a concentration of 200 uM in rat cerebellar slices
Rattus norvegicus = species: Rattus norvegicus; test: Tested for inhibition of NMDA-induced cyclic GMP increase in rat cerebellar slices; format: functional
[2] = Dissociation constant (pKa); format: physicochemical
How it was run: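 Measured in water at 23 °C from UV absorbance versus pH, using a pH meter calibrated with pH 5, 7 and 9 buffers. pH was stepped with 6 N HCl or NaOH to give 7–15 readings spanning the expected pKa, at 2–4 wavelengths with flow stopped. Spectra at pH 3 and 10 checked for decomposition. Simplex curve fit gave the pKa, reported as mean ± SD across wavelengths.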

[3] = Potentiometric pKa(in 25 mL of water) of the compound.; format: physicochemical
[4] = potentiometric pKa(in 25 mL of 1 M NaCl) of the compound.; format: physicochemical

Row | IC50 (Rattus norvegicus) [µM] | pKa [2] | SMILES | also measured
1 | 140 |  | Nc1ccccc1SCCCCCC(N)C(=O)O (stereo not drawn) | inhibition [1]: 20%
2 |  | 8.2 | c1ccc(CSc2c[nH]nn2)cc1 | 
3 | 310 | 9.35 | NC(CCCCCSc1ccccc1O)C(=O)O (stereo not drawn) | 
4 |  | 6.23 | O=S(=O)(Cc1ccccc1)c1nc[nH]n1 | 
5 | > 10000 |  | N[C@H](CCCCSc1cc(Cl)ccc1O)C(=O)O | 
6 | > 10000 |  | NC(CCCSc1ccccc1O)C(=O)O (stereo not drawn) | 
7 |  | 8.67 | O=S(=O)(Cc1ccccc1)c1ncc[nH]1 | 
8 | > 10000 | 7.38 | NC(CCCCCS(=O)(=O)c1ccccc1O)C(=O)O (stereo not drawn) | 
9 |  | 9.8 | [O-][S+](Cc1ccccc1)c1ncc[nH]1 (stereo not drawn) | 
10 | 220 | 8.55 | NC(CCCCCSc1cc(Cl)ccc1O)C(=O)O (stereo not drawn) | 
11 | > 10000 |  | NC(CCCCC[S+]([O-])c1ccccc1O)C(=O)O (stereo not drawn) | 
12 |  | 7.38 | [O-][S+](Cc1ccccc1)c1nc[nH]n1 (stereo not drawn) | 
13 |  | 9.5 | c1ccc(CSc2nc[nH]n2)cc1 | 
14 |  | 4.79 | O=S(=O)(Cc1ccccc1)c1nc(O)n[nH]1 | 
15 |  | 5.15 | O=S(=O)(Cc1ccccc1)c1c[nH]nn1 | 
16 |  | 7.85 | Oc1n[nH]c(SCc2ccccc2)n1 | 
17 |  | 6.09 | [O-][S+](Cc1ccccc1)c1c[nH]nn1 (stereo not drawn) | 
18 |  | 5.2 | [O-][S+](Cc1ccccc1)c1nc(O)n[nH]1 (stereo not drawn) | 
19 | 260 |  | NC(CCCSc1cc(Cl)ccc1O)C(=O)O (stereo not drawn) | 
20 |  | 11.6 | c1ccc(CSc2ncc[nH]2)cc1 | 

Row | SMILES | IC50 (Rattus norvegicus) [µM] | pKa [2] | also measured
21 | NC(CCCCCP(=O)(O)O)C(=O)O (stereo not drawn) [AP-7] | 35 | 2.64 | pKa [3]: 7.72; pKa [4]: 9.84
